Active and inactive are the calls of the source. The rule behind the calls is not given here.
Columns and labels:
[1] = molecular target: Dipeptidyl peptidase 4 (Homo sapiens) (UniProt P27487); experiment: Inhibition DPP4 in human LN18 cell extracts using Gly-Pro-AMC substrate at 100 uM incubated for 30 mins by fluorimetric assay
In short: (§1)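 Cells grown to confluence in DMEM with 4.5 g/L glucose (10% FCS for HCEC, 5% FCS for glioblastoma lines), then lysed in PBS with 0.1% Triton X-100. Inhibitor (methanol stock diluted in water) preincubated 5–10 min at room temperature in duplicate wells. Gly-Pro-AMC added at 10 μM final; fluorescence increase (ex/em 360/460 nm) read for 30 min at 37 °C.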

[2] = molecular target: Dipeptidyl peptidase 4 (Homo sapiens) (UniProt P27487); experiment: Inhibition DPP4 in human HCEC cell extracts using Gly-Pro-AMC substrate at 100 uM incubated for 30 mins by fluorimetric assay; in short: as §1
[3] = molecular target: Dipeptidyl peptidase 4 (Homo sapiens) (UniProt P27487); experiment: Inhibition DPP4 in human LNZ308 cell extracts using Gly-Pro-AMC substrate at 100 uM incubated for 30 mins by fluorimetric assay; in short: as §1
[4] = molecular target: Dipeptidyl peptidase 4 (Homo sapiens) (UniProt P27487); experiment: Inhibition DPP4 in human LN229 cell extracts using Gly-Pro-AMC substrate at 100 uM incubated for 30 mins by fluorimetric assay; in short: as §1
[5] = molecular target: Prolyl endopeptidase FAP (Homo sapiens) (UniProt Q12884); experiment: Inhibition at human recombinant FAPalpha at 100 uM
Chain of Prolyl endopeptidase FAP (Homo sapiens) (Q12884 whole entry): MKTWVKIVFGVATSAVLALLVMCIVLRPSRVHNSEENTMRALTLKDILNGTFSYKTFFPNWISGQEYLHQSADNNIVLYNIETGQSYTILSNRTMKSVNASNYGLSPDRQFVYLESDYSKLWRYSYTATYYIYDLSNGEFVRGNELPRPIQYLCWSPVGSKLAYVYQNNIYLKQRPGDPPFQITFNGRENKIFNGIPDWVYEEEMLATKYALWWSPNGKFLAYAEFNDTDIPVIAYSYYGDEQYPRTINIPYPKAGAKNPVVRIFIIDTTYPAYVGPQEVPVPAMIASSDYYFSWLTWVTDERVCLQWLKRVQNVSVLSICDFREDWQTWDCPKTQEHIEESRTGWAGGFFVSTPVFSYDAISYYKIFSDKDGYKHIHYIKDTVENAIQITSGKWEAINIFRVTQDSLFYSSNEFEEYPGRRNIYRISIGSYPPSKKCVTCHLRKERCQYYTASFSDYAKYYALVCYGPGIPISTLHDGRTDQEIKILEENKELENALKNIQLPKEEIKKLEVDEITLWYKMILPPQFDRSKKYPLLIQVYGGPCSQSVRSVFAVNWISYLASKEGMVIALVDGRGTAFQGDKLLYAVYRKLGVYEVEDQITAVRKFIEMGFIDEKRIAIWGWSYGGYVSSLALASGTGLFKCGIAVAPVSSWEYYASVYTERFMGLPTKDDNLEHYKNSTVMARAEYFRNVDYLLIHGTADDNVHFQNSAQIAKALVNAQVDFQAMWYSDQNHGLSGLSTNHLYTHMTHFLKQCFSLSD
In short: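 Recombinant human FAPα diluted in PBS with 1 mg/mL BSA. Setup as for cell extracts: inhibitor preincubated 5–10 min at room temperature, then Z-Gly-Pro-AMC at 10 μM final. AMC fluorescence (ex/em 360/460 nm) recorded for 30 min at 37 °C.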

[6] = molecular target: T1, Prolyl endopeptidase (Homo sapiens) (UniProt P48147); experiment: Inhibition of POP in intact human HCEC cells using Cbz-Gly-Pro-AMC substrate at 100 uM incubated for 30 mins by fluorimetric assay; type: cell-based
T1 sequence (whole entry): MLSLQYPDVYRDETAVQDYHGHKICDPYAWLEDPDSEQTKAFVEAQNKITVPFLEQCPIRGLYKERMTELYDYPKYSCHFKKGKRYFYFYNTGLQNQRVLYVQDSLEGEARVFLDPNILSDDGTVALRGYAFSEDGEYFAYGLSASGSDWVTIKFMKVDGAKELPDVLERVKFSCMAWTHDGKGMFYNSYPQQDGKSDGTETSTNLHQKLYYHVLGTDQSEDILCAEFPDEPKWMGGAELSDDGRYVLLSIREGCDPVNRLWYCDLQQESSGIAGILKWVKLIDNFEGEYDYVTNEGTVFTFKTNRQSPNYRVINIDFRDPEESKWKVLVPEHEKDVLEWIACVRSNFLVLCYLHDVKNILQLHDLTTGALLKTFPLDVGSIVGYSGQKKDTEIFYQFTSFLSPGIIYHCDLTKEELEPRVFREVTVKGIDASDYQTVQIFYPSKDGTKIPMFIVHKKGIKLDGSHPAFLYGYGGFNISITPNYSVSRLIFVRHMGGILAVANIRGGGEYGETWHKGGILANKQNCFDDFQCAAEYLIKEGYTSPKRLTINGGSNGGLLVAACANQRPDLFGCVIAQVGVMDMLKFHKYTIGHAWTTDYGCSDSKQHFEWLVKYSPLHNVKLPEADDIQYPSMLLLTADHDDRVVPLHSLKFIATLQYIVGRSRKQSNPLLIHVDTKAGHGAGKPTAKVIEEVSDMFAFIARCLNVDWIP
In short: (§2)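 Intact confluent monolayers kept in PBS pH 7.2–7.4 without detergent, in duplicate wells. Inhibitor added 5–10 min at room temperature before Z-Gly-Pro-AMC at 10 μM final. Fluorescence increase (ex/em 360/460 nm) followed for 30 min at 37 °C. IC50 obtained by plotting residual activity against inhibitor concentration.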

[7] = molecular target: T1, Prolyl endopeptidase (Homo sapiens); experiment: Inhibition of POP in intact human LN229 cells using Cbz-Gly-Pro-AMC substrate at 100 uM incubated for 30 mins by fluorimetric assay; type: cell-based; in short: as §2
[8] = molecular target: T1, Prolyl endopeptidase (Homo sapiens); experiment: Inhibition of POP in intact human LN18 cells using Cbz-Gly-Pro-AMC substrate at 100 uM incubated for 30 mins by fluorimetric assay; type: cell-based; in short: as §2
[9] = molecular target: T1, Prolyl endopeptidase (Homo sapiens); experiment: Inhibition of POP in intact human LNZ308 cells using Cbz-Gly-Pro-AMC substrate at 100 uM incubated for 30 mins by fluorimetric assay; type: cell-based; in short: as §2
[10] = molecular target: T1, Prolyl endopeptidase (Homo sapiens); experiment: Inhibition of POP in human LN18 cell extracts using Cbz-Gly-Pro-AMC substrate at 100 uM incubated for 30 mins by fluorimetric assay
In short: (§3)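 Confluent monolayers (DMEM, 4.5 g/L glucose; 10% FCS for HCEC, 5% FCS for LN18/LN229/LNZ308) lysed in PBS containing 0.1% Triton X-100. Inhibitor preincubated 5–10 min at room temperature in duplicate wells. Z-Gly-Pro-AMC added at 10 μM final; fluorescence (ex/em 360/460 nm) recorded over 30 min at 37 °C. IC50 taken from residual activity plotted against decreasing inhibitor concentrations.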

[11] = molecular target: T1, Prolyl endopeptidase (Homo sapiens); experiment: Inhibition of POP in human LN229 cell extracts using Cbz-Gly-Pro-AMC substrate at 100 uM incubated for 30 mins by fluorimetric assay; in short: as §3
[12] = molecular target: T1, Prolyl endopeptidase (Homo sapiens); experiment: Inhibition of POP in human HCEC cell extracts using Cbz-Gly-Pro-AMC substrate at 100 uM incubated for 30 mins by fluorimetric assay; in short: as §3
[13] = molecular target: T1, Prolyl endopeptidase (Homo sapiens); experiment: Inhibition of POP in human LNZ308 cell extracts using Cbz-Gly-Pro-AMC substrate at 100 uM incubated for 30 mins by fluorimetric assay; in short: as §3

Chain of Dipeptidyl peptidase 4 (Homo sapiens) (P27487 whole entry, looked up): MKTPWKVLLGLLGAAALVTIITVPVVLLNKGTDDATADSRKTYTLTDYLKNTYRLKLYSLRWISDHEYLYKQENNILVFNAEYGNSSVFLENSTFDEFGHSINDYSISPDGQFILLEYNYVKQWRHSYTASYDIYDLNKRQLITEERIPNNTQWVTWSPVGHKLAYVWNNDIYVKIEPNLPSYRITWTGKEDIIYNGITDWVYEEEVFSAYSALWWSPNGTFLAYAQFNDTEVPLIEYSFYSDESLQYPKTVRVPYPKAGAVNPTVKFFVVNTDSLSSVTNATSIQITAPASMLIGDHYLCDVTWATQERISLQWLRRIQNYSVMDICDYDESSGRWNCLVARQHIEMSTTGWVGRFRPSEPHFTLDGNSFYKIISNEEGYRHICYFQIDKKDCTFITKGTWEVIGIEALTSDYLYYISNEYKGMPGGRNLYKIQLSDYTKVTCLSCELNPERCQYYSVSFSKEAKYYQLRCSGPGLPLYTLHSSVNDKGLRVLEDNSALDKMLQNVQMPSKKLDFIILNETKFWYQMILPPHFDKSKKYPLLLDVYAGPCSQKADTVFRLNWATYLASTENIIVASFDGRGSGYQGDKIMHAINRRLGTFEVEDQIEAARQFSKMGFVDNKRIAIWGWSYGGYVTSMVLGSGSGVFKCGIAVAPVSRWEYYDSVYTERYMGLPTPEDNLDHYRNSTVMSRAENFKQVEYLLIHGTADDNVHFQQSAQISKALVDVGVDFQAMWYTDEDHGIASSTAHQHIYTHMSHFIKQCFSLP

| SMILES | inhibition [1] | inhibition [2] | inhibition [3] | inhibition [4] | inhibition [5] [%] | inhibition [6] | inhibition [7] | inhibition [8] | inhibition [9] | inhibition [10] [%] | inhibition [11] [%] | inhibition [12] [%] | inhibition [13] [%] |
| --- | --- | --- | --- | --- | --- | --- | --- | --- | --- | --- | --- | --- | --- |
| O=C(c1cccc2c1C(=O)N(Cc1ccccc1)C2)N1CCCC1 | inactive | inactive | inactive | inactive | 11 |  |  |  |  |  |  |  |  |
| N#C[C@@H]1CCCN1C(=O)c1ccccc1C(=O)NCc1ccccc1 | inactive | inactive | inactive | inactive | 34 |  |  |  |  |  |  |  |  |
| N#C[C@@H]1CCCN1C(=O)c1cccc2c1C(=O)N(Cc1ccccc1)C2 | inactive | inactive | inactive | inactive | 28 |  |  |  |  |  |  |  |  |

Second part, the compound after the results:

| inhibition [1] | inhibition [2] | inhibition [3] | inhibition [4] | inhibition [5] [%] | inhibition [6] | inhibition [7] | inhibition [8] | inhibition [9] | inhibition [10] [%] | inhibition [11] [%] | inhibition [12] [%] | inhibition [13] [%] | SMILES |
| --- | --- | --- | --- | --- | --- | --- | --- | --- | --- | --- | --- | --- | --- |
| inactive | inactive | inactive | inactive |  | > 50% | > 50% | > 50% | > 50% |  |  |  |  | O=C(NCc1ccccc1)c1ccccc1C(=O)N1CCCC1 |
| inactive | inactive | inactive | inactive |  | inactive | inactive | inactive | inactive | > 50 | > 50 | > 50 | > 50 | O=C(NCc1ccccc1)c1ccccc1C(=O)N1CCCCC1 |

Reference: ChEMBL document CHEMBL2157866, “Virtual screening and computational optimization for the discovery of covalent prolyl oligopeptidase inhibitors with activity in human cells” (J Med Chem, 2012)
